Assay results as given in ChEMBL document CHEMBL1123492, “Carboxyl-modified amino acids and peptides as protease inhibitors” (J Med Chem, 1986).

What was measured:
[1] = tested on: NCC(=O)NC(Cc1ccccc1)C(=O)Nc1ccc([N+](=O)[O-])cc1; test: Michaelis constant against Dipeptidyl aminopeptidase 1
Method in brief: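 Cathepsin C diluted 1:200 daily in ice-cold 50 mM citrate pH 5 with 10 mM cysteamine. Gly-Phe p-nitroanilide hydrolysis at 37 °C read at 405 nm (Δε 9900 M⁻¹ cm⁻¹), started by adding substrate to prewarmed enzyme/inhibitor. Irreversible inhibition: enzyme preincubated with varied inhibitor levels, aliquots diluted into substrate over time. k_app from ln(% activity) vs time; Ki and k2 from 1/k_app vs 1/[I].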

[2] = Michaelis constant against leucine aminopeptidase-C
[3] = Michaelis constant against Leucine aminopeptidase-M

For “Dipeptidyl peptidase 1 (Homo sapiens), P53634”, the Km [1] was 3100 µM.

`CC(C)C[C@H](N)C(=O)Nc1ccc([N+](=O)[O-])cc1` gave a Km [2] of 2100 µM and a Km [3] of 600 µM.
